Test results: paper PMC2744100 (Journal of medicinal chemistry, 2009)
Like-named read-outs stand apart in the source and are kept apart here.

What was measured:
TCCYP51 [1] = target: T1, TCCYP51 (Trypanosoma cruzi, UniProt Q7Z1V1); details: read-out: Kd of enzyme/substrate complex formation; preferred substrate; cited from earlier work
TCCYP51 [2] = target: T1, TCCYP51; assay: Spectral titration of TCCYP51; format: binding; details: ligand-free maximum 417 nm
[3] = test system: TC trypomastigotes and amastigotes; assay: Growth inhibition assay in TC cells; format: cell-based, Trypanosoma cruzi; details: for Effect on parasites in cardiomyocytes at 20 μM: 20 μM compound; for Antiparasitic effect in both human forms of TC: pre-treatment of trypomastigotes, 1–50 μM
Outline: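 Trypomastigotes (10^6) pre-exposed 30 min to test compound in DMSO (1–50 μM) or DMSO alone. Then added in triplicate to rat cardiomyocyte monolayers, 10 parasites/cell, for 2 h. Unbound parasites were removed and cultures kept 72 h in DMEM + 10% FBS. T. cruzi per 200 cells and % infection were counted microscopically on Giemsa stain. Mean ± SD; Student t test versus DMSO.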

TC epimastigotes [4] = assay: TC cellular sterol analysis; format: cell-based, Trypanosoma cruzi; details: 50 μM, TLC
TCCYP51 [5] = target: T1, TCCYP51; assay: ESI-MS analysis of non-covalent interactions in TCCYP51; format: binding; details: ESI-mass spectrometry, 20-HCl 100 μM
TCCYP51 [6] = target: T1, TCCYP51; format: biochemical; details: reconstituted enzyme reaction
[7] = test system: rat cardiomyocyte monolayers; assay: Effect on cardiomyocyte monolayers in the growth inhibition assay; format: cell-based; details: concentrations higher than 10 μM
TC epimastigotes [8] = details: 1 μM; cited from earlier work
TC cells = details: published values; cited from earlier work

T1 sequence (Q7Z1V1 whole entry): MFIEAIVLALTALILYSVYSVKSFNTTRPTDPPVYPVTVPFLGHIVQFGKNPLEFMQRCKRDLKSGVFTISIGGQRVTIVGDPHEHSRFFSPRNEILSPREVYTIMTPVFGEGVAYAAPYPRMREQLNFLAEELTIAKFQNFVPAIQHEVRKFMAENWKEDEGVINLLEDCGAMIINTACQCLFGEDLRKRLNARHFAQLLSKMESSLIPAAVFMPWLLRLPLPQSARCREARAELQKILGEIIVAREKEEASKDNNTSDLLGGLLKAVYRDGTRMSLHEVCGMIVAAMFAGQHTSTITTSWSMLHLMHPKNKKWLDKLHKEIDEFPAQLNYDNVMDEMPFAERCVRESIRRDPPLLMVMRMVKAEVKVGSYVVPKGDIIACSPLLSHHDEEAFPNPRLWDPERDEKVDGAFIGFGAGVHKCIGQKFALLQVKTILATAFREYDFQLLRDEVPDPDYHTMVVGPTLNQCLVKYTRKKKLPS

C=C(CC[C@@H](C)[C@H]1CC[C@@]2(C)C3=C(CC[C@]12C)[C@@]1(C)CC[C@H](O)C(C)(C)[C@@H]1CC3)C(C)C [24-methylenedihydrolanosterol]
Kd (TCCYP51 [1]): ~1 µM

CCC(C(=O)Nc1ccncc1)c1ccccc1 (centres unmarked) [Compound 5, 2-phenyl-N-pyridin-4-ylbutanamide]
Spectral Response in TCCYP51, Soret band maximum (TCCYP51 [2]): 422 nm

O=C(Nc1ccncc1)C1c2ccccc2Oc2ccccc21 [Compound 7]
Spectral Response in TCCYP51, Soret band maximum (TCCYP51 [2]): 422 nm

CC1CCC(C(=O)NC(Cc2c[nH]c3ccccc23)C(=O)Nc2ccncc2)CC1 (centres unmarked) [Compound 9]
Spectral Response in TCCYP51, Soret band maximum (TCCYP51 [2]): 422 nm | Effect on parasites in cardiomyocytes at 20 μM ([3]; 72 h): practically eliminated from cardiomyocytes | Antiparasitic effect in both human forms of TC [3]: clear dose-dependent antiparasitic effect

COc1ccc2c(c1)c(CC(=O)Nc1cccnc1)c(C)n2C(=O)c1ccc(Cl)cc1 [Compound 12]
Spectral Response in TCCYP51, Soret band maximum (TCCYP51 [2]): 422 nm

COc1ccc2c(c1)c(CC(=O)NCc1ccccn1)c(C)n2C(=O)c1ccc(Cl)cc1 [Compound 13]
Spectral Response in TCCYP51, Soret band maximum (TCCYP51 [2]): 418 nm | Effect on parasites in cardiomyocytes at 20 μM ([3]; 72 h): practically eliminated from cardiomyocytes | Antiparasitic effect in both human forms of TC [3]: clear dose-dependent antiparasitic effect

COc1ccc2c(c1)c(CC(=O)NCc1ccncc1)c(C)n2C(=O)c1ccc(Cl)cc1 [Compound 14]
Spectral Response in TCCYP51, Soret band maximum (TCCYP51 [2]): 422 nm

COc1ccc2c(c1)c(CC(=O)NC(C)c1ccncc1)c(C)n2C(=O)c1ccc(Cl)cc1 (centres unmarked) [Compound 15]
Spectral Response in TCCYP51, Soret band maximum (TCCYP51 [2]): 422 nm

COc1ccc2c(c1)c(CC(=O)Nc1ccccn1)c(C)n2C(=O)c1ccc(Cl)cc1 [Compound 16]
Spectral Response in TCCYP51, Soret band maximum (TCCYP51 [2]): 416 nm

COc1ccc2c(c1)c(CC(=O)Nc1ncccn1)c(C)n2C(=O)c1ccc(Cl)cc1 [Compound 17]
Spectral Response in TCCYP51, Soret band maximum (TCCYP51 [2]): 417 nm

COc1ccc2c(c1)c(CC(=O)NCc1ccc(Cl)nc1)c(C)n2C(=O)c1ccc(Cl)cc1 [Compound 18]
Spectral Response in TCCYP51, Soret band maximum (TCCYP51 [2]): 420 nm | Effect on parasites in cardiomyocytes at 20 μM ([3]; 72 h): practically eliminated from cardiomyocytes | Antiparasitic effect in both human forms of TC [3]: clear dose-dependent antiparasitic effect

COc1ccc2c(c1)c(CC(=O)NCc1ccc(C(F)(F)F)nc1)c(C)n2C(=O)c1ccc(Cl)cc1 [Compound 19]
Spectral Response in TCCYP51, Soret band maximum (TCCYP51 [2]): 420 nm

COc1ccc2c(c1)c(CC(=O)NCCc1cccnc1)c(C)n2C(=O)c1ccc(Cl)cc1 [Compound 20]
Spectral Response in TCCYP51, Soret band maximum (TCCYP51 [2]): 422 nm | Effect on parasites in cardiomyocytes at 20 μM ([3]; 72 h): practically eliminated from cardiomyocytes | ED50 (growth inhibition) ([3]; TC amastigotes in cardiomyocytes, 72 h): < 1 µM | Antiparasitic effect in both human forms of TC [3]: clear dose-dependent antiparasitic effect | Effect on TC cellular sterol composition (TC epimastigotes [4]): very similar effect on cellular sterol composition | Binding stoichiometry to TCCYP51 (TCCYP51 [5]): simultaneous binding of two inhibitor molecules to the enzyme

COc1ccc2c(c1)c(CC(=O)NCCc1cccc(Cl)c1)c(C)n2C(=O)c1ccc(Cl)cc1 [Compound 21]
Spectral Response in TCCYP51, Soret band maximum (TCCYP51 [2]): 419 nm | Character of TCCYP51 inhibition (reversibility) (TCCYP51 [6]): functionally irreversible | Effect on cardiomyocyte monolayers [7]: release cardiomyocyte monolayers at higher concentrations

COc1ccc2c(c1)c(CC(=O)NCC(C)c1ccccc1)c(C)n2C(=O)c1ccc(Cl)cc1 (centres unmarked) [Compound 22]
Spectral Response in TCCYP51, Soret band maximum (TCCYP51 [2]): 419 nm | Character of TCCYP51 inhibition (reversibility) (TCCYP51 [6]): functionally irreversible | Effect on cardiomyocyte monolayers [7]: release cardiomyocyte monolayers at higher concentrations

O=C(NC(Cn1ccnc1)c1ccc(Cl)cc1Cl)c1ccc(-c2nnc(-c3ccccc3)o2)cc1 (centres unmarked) [SDZ-284629, N-(1-(2,4-dichlorophenyl)-2-(1H-imidazol-1-yl)ethyl)-4-(5-phenyl-1,3,4-oxadiazol-2-yl)benzamide]
Effect on TC cellular sterol composition (TC epimastigotes [8]): the pathway practically stops at the stage of the C14-methylated sterol precursors

O=C(Cn1ccnc1[N+](=O)[O-])NCc1ccccc1 [benznidazole]
ED50 in TC cells (TC cells): 25 to 50 µM
